# Published values from different studies.
# Protocols differ between the studies behind these lines.
# FABP4: Fatty acid-binding protein, adipocyte (FABP4, Homo sapiens, UniProt P15090)
# AKT1: RAC-alpha serine/threonine-protein kinase (AKT1, Homo sapiens, UniProt P31749)
# CDK9 with cyclin T1: Cyclin-dependent kinase 9, with cyclin T1 (CDK9, Homo sapiens, UniProt P50750)
Compound,target,assay,test system,conditions,endpoint,result
CC(C)(C)Cc1ccc(O)c(O)c1,"Peroxiredoxin-5, mitochondrial (PRDX5, Homo sapiens, UniProt P30044)","binding, NMR",,,Kd,20 µM
CCCCCCCCCC(=O)O,FABP4,"ligand displacement, fluorescence",,,Ki,1.29 µM
CCOc1ccc(C(=O)CC(SCc2ccc(OC)cc2)C(=O)O)cc1 (stereo not drawn),AKT1,"ligand displacement, FP",,,Ki,560 µM
CN(C)C(=O)c1cc2cnc(Nc3cccc4c(=O)cc(N5CCOCC5)oc34)nc2n1C1CCCC1,CDK9 with cyclin T1,"enzyme activity, inhibitor, radiometric",,,IC50,9.57 µM
Fc1ccc(/C=C/C=N/NC(=S)NCc2ccccc2)cc1,"Urease subunit alpha (Sporosarcina pasteurii, UniProt P41020)","enzyme activity, inhibitor",,,Ki,3.26 µM
COc1ccc(C(=O)CC(SCc2ccc(Cl)cc2)C(=O)O)cc1 (stereo not drawn),AKT1,"ligand displacement, FP",,,Ki,320 µM
CCCCCCCCC(=O)O,FABP4,"ligand displacement, fluorescence",,,Ki,12.3 µM
CCOc1ccc(C(=O)CC(SCc2ccc(Cl)cc2)C(=O)OC)cc1 (stereo not drawn),AKT1,"ligand displacement, FP",,,Ki,530 µM
Fc1c[nH]c2nccc(-c3ccc(C4CCNCC4)cc3)c12,AKT1,"target engagement in cells, BRET",,,IC50,17.1 µM
CN(C)C(=O)c1cc2cnc(Nc3ccc(-c4ccc5c(=O)cc(N6CCOCC6)oc5c4)c(F)c3)nc2n1C1CCCC1,CDK9 with cyclin T1,"enzyme activity, inhibitor, radiometric",,,IC50,0.00325 µM
CCCCCCCCCCCC(=O)O,FABP4,"ligand displacement, fluorescence",,,Ki,0.827 µM
CCOc1ccc(C(=O)CC(SCc2ccc(Br)cc2)C(=O)O)cc1 (stereo not drawn),AKT1,"ligand displacement, FP",,,Ki,279 µM
C[C@@H]1CNC[C@H](C)[C@@]1(O)c1ccc(-c2ccnc3[nH]cc(F)c23)cc1,AKT1,"enzyme activity, inhibitor, radiometric",,,IC50,0.13 µM
CCCCCCC(=O)O,FABP4,"ligand displacement, fluorescence",,,Ki,145 µM
O=c1c(-c2ccc(O)cc2)coc2cc(O)ccc12,"Cytochrome P450 2C9 (CYP2C9, Homo sapiens, UniProt P11712)","enzyme activity, inhibitor","human, liver microsomes",15 min,Ki,7.85 µM
CCCCCCCCCCC(=O)O,FABP4,"ligand displacement, fluorescence",,,Ki,0.815 µM
CN(C)C(=O)c1cc2cnc(Nc3ccc(-c4cccc5c(=O)cc(N6CCOCC6)oc45)c(F)c3)nc2n1C1CCCC1,CDK9 with cyclin T1,"enzyme activity, inhibitor, radiometric",,,IC50,0.00276 µM
CCCCCCCCCCCCC(=O)O,FABP4,"ligand displacement, fluorescence",,,Ki,1.32 µM
C#CCOc1cccc(C(=O)CC(SCc2cccc(Br)c2)C(=O)O)c1 (stereo not drawn),AKT1,"ligand displacement, FP",,,Ki,72.7 µM
CCCCCCCC(=O)O,FABP4,"ligand displacement, fluorescence",,,Ki,13.5 µM
CCOc1ccc(C(=O)CC(SCc2ccc(F)cc2)C(=O)O)cc1 (stereo not drawn),AKT1,"ligand displacement, FP",,,Ki,225 µM
OC1(c2ccc(-c3ccnc4[nH]cc(F)c34)cc2)CNC1,AKT1,"target engagement in cells, BRET",,,IC50,22.8 µM
CN1CCN(c2cc(=O)c3ccc(Nc4ncc5cc(C(=O)N(C)C)n(C6CCCC6)c5n4)cc3o2)CC1,CDK9 with cyclin T1,"enzyme activity, inhibitor, radiometric",,,IC50,0.0012 µM
CCOc1ccccc1C(=O)CC(SCc1ccc(Cl)cc1)C(=O)O (stereo not drawn),AKT1,"ligand displacement, FP",,,Ki,> 1000 µM
